Test results reported in ChEMBL document CHEMBL5649170, “Sustained microglial depletion with CSF1R inhibitor impairs parenchymal plaque development in an Alzheimer's disease model” (Nat Commun, 2019).
Activity calls are given as the source filed them. No cut-off for these calls is given here.

Columns and labels:
[1] = target: T1, Macrophage colony-stimulating factor 1 receptor (Mus musculus) (UniProt P09581); assay: In vivo inhibition of CSF1R in 5XFAD mouse assessed as reduction in plaque pathology in […] cortex at 600 ppm administered as rodent chow starting from 1.5 months and measured after 5 months by immunolabeling based confocal microscopic analysis; settings: route po, time 3.5 months
T1 sequence (whole entry): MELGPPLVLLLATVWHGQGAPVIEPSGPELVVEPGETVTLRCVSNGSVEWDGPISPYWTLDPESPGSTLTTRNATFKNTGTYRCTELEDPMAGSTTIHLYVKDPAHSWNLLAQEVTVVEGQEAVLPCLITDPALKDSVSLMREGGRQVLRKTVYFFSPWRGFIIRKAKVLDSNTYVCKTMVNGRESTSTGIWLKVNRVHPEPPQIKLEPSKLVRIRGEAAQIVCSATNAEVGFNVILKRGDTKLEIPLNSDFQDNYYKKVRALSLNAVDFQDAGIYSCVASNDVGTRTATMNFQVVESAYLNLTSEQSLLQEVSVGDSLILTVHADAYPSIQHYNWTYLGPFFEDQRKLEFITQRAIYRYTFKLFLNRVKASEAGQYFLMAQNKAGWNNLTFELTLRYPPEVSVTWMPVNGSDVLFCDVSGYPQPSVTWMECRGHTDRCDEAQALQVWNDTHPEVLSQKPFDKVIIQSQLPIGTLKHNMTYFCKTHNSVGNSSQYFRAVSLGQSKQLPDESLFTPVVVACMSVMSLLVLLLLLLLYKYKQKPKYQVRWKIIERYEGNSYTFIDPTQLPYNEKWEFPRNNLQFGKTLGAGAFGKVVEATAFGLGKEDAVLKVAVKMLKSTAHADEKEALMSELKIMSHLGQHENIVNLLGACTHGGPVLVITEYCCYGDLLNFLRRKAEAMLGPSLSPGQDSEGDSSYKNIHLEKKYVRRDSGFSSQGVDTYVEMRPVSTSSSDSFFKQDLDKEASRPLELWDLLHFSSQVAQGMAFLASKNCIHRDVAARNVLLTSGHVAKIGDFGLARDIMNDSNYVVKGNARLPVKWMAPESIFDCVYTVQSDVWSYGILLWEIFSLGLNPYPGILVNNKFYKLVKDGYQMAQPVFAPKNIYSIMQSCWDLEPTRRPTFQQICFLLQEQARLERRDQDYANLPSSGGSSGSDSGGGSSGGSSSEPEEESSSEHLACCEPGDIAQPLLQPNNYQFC

[2] = target: Tyrosine-protein kinase BTK (Homo sapiens, UniProt Q06187); assay: Inhibition of BTK (unknown origin)
[3] = target: Casein kinase I isoform gamma-2 (Homo sapiens, UniProt P78368); assay: Inhibition of CSNK1G2 (unknown origin)
[4] = target: Epidermal growth factor receptor (Homo sapiens, UniProt P00533); assay: Inhibition of EGFR (unknown origin)
[5] = target: Homeodomain-interacting protein kinase 4 (Homo sapiens, UniProt Q8NE63); assay: Inhibition of HIPK4 (unknown origin)
[6] = target: Inhibitor of nuclear factor kappa-B kinase subunit beta (Homo sapiens, UniProt O14920); assay: Inhibition of IKBKB (unknown origin)
[7] = target: MAP kinase-activated protein kinase 5 (Homo sapiens, UniProt Q8IW41); assay: Inhibition of MAPKAPK5 (unknown origin)
[8] = target: Serine/threonine-protein kinase Nek1 (Homo sapiens, UniProt Q96PY6); assay: Inhibition of NEK1 (unknown origin)
[9] = target: Serine/threonine-protein kinase PAK 4 (Homo sapiens, UniProt O96013); assay: Inhibition of PAK4 (unknown origin)
[10] = target: Serine/threonine-protein kinase D1 (Homo sapiens, UniProt Q15139); assay: Inhibition of PRKD1 (unknown origin)
[11] = target: cGMP-dependent protein kinase 1 (Homo sapiens, UniProt Q13976); assay: Inhibition of PRKG1 (unknown origin)
[12] = target: Ribosomal protein S6 kinase alpha-3 (Homo sapiens, UniProt P51812); assay: Inhibition of RPS6KA3 (unknown origin)
[13] = target: Ribosomal protein S6 kinase beta-1 (Homo sapiens, UniProt P23443); assay: Inhibition of RPS6KB1 (unknown origin)
[14] = AUC (0 to infinity) in female rat at 45 mg/kg, po administered as single dose via gavage; assay type: ADME, organism-based; settings: in vivo
[15] = Cmax in dog at 45 mg/kg, po administered as single dose via gavage; assay type: ADME, organism-based, Canis lupus familiaris; settings: in vivo
[16] = test system: Mus musculus; assay: Effect on circulating leukocytes in wildtype mouse assessed as percentage of CD45+/PI- cells expressing CD8 at 1200 ppm administered as rodent chow for 10 to 24 weeks (reference value: 5.56 to 11.8 %); assay type: functional; settings: route po, time 10-24 weeks
[17] = test system: Mus musculus; assay: Effect on circulating leukocytes in wildtype mouse assessed as percentage of CD45+/PI- cells expressing CD11c at 1200 ppm administered as rodent chow for 10 to 24 weeks (reference value: 34.7 to 54.3 %); assay type: functional; settings: route po, time 10-24 weeks
[18] = test system: Mus musculus; assay: Antialzheimer activity in 5XFAD mouse assessed as number of Iba positive cells per FOV in somatosensory cortex at 1200 ppm administered as rodent chow starting from 1.5 months and measured after 4 months (reference value: 192 to 604); assay type: functional; settings: route po, time 2.5 months, 1825 h
[19] = test system: Mus musculus; assay: Antialzheimer activity in wildtype mouse assessed as number of Iba positive cells per FOV in somatosensory cortex at 1200 ppm administered as rodent chow starting from 1.5 months and measured after 7 months (reference value: 371 to 472); assay type: functional; settings: route po, time 5.5 months, 4015 h
[20] = test system: Mus musculus; assay: Antialzheimer activity in 5XFAD mouse assessed as time spent in perimeter zone at 1200 ppm administered as rodent chow for 10 to 24 weeks by Open field test (reference value: 169.1 to 285.1 sec); assay type: functional; settings: route po, time 10-24 weeks
[21] = test system: Mus musculus; assay: Effect on APP processing pathway in 5XFAD mouse assessed as C-terminal PS1 protein signal intensity in cortex at 1200 ppm administered as rodent starting from 1.5 months and measured after 7 months (reference value: 42.868 to 145.444 %); assay type: functional; settings: route po, time 5.5 months, 4015 h
[22] = Effect on Clec7a gene expression in wild type mouse cortex at 1200 ppm administered as rodent chow starting from 1.5 months and measured after 7 months by RNA-Seq analysis (reference value: 0 to 0.413 RPKM); assay type: functional; settings: route po, time 5.5 months, 4015 h
Method in brief: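 WT and 5xFAD mice were treated with 1200 ppm PLX5622 chow or control chow from 1.5 to 7 months of age. Brains were microdissected into cortex, hippocampus and thalamus, and RNA was extracted from tissue powder. Whole-transcriptome RNA-Seq libraries were sequenced, with n = 4 per group per region (48 samples).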

[23] = Effect on Ctsz gene expression in wild type mouse thalamus at 1200 ppm administered as rodent chow starting from 1.5 months and measured after 7 months by RNA-Seq analysis (reference value: 13.234 to 17.920 RPKM); assay type: functional; settings: route po, time 5.5 months, 4015 h
[24] = Effect on Ctsz gene expression in 5XFAD mouse thalamus at 1200 ppm administered as rodent chow starting from 1.5 months and measured after 7 months by RNA-Seq analysis (reference value: 23.715 to 34.765 RPKM); assay type: functional; settings: route po, time 5.5 months, 4015 h

Sequence of Serine/threonine-protein kinase PAK 4 (O96013 whole entry): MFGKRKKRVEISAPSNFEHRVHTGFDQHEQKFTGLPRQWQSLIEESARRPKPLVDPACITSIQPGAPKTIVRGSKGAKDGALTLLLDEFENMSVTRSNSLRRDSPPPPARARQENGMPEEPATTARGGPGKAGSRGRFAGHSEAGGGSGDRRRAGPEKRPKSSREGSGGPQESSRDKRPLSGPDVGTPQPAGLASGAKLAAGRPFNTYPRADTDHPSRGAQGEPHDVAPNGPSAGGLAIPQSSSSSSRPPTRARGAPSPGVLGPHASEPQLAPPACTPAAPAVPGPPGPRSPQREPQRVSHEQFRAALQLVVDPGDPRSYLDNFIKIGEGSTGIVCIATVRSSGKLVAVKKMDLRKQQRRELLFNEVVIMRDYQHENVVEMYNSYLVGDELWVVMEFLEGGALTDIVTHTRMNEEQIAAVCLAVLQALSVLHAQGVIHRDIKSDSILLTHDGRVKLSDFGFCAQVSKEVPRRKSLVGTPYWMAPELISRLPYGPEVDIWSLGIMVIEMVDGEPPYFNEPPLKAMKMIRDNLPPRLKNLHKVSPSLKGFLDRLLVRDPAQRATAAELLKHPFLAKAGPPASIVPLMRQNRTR
Sequence of Serine/threonine-protein kinase Nek1 (Q96PY6 whole entry): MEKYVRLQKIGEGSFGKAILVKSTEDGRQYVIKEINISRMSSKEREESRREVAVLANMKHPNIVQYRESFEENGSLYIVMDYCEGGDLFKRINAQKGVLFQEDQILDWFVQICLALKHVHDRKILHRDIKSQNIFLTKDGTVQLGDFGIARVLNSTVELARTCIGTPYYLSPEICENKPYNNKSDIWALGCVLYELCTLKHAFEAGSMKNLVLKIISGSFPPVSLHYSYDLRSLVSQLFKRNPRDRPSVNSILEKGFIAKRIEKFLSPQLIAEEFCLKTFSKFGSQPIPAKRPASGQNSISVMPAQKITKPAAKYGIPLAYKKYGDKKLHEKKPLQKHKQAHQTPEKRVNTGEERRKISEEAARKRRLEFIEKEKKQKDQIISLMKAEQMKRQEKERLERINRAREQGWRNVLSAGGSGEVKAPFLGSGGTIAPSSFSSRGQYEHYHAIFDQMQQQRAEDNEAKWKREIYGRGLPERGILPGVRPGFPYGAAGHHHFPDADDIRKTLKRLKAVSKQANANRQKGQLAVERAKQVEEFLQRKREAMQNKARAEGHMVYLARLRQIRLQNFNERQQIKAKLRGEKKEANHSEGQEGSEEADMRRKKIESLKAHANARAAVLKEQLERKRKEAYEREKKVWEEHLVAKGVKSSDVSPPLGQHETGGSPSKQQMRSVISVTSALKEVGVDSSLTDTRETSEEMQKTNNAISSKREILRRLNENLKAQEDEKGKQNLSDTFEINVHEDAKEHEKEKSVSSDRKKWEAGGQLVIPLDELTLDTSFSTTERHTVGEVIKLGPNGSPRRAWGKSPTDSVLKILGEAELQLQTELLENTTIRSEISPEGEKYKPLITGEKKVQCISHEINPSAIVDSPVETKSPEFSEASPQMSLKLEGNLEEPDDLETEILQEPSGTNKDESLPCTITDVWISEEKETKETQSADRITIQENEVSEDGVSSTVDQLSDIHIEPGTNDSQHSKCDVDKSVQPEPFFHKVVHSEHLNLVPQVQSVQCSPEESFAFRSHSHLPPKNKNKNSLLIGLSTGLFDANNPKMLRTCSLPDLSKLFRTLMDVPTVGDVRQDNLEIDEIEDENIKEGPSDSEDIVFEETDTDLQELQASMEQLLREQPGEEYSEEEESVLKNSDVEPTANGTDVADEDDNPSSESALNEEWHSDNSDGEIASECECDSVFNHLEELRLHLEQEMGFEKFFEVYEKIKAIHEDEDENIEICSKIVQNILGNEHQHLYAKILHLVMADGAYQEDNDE
Sequence of MAP kinase-activated protein kinase 5 (Q8IW41 whole entry): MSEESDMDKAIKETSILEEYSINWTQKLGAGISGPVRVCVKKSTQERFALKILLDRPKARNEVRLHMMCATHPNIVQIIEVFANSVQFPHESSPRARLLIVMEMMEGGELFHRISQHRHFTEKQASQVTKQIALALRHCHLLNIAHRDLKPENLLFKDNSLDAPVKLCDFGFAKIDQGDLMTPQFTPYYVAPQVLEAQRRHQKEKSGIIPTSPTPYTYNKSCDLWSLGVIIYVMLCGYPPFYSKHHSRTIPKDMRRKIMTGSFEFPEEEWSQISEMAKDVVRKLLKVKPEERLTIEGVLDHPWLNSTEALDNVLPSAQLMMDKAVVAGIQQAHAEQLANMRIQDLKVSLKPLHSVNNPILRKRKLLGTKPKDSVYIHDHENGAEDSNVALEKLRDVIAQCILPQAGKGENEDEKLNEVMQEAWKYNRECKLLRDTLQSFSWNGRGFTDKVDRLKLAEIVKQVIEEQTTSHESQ
Sequence of Serine/threonine-protein kinase D1 (Q15139 whole entry): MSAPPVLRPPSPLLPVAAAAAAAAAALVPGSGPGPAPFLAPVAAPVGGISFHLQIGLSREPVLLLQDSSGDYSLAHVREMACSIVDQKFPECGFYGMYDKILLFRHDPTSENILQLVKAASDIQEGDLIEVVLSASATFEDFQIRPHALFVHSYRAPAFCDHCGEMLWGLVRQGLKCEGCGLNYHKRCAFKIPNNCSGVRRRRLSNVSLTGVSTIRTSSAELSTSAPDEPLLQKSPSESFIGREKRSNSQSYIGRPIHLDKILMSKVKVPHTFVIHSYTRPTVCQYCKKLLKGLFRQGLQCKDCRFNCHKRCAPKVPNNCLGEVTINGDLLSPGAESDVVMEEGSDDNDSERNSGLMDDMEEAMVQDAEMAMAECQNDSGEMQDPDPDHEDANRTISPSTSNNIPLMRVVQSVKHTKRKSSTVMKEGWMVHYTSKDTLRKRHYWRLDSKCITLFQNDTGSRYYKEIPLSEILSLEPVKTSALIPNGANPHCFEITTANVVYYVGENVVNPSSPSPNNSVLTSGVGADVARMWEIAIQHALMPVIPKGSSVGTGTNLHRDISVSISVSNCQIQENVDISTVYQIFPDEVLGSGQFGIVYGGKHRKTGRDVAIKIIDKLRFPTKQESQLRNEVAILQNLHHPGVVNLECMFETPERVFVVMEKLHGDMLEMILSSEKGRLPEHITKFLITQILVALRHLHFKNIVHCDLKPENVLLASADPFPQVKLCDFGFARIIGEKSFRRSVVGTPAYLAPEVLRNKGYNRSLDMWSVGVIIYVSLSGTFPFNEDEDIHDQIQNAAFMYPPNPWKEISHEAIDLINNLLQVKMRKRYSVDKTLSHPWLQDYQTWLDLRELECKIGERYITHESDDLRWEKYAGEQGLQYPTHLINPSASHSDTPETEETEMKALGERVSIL
Sequence of Tyrosine-protein kinase BTK (Q06187 whole entry, canonical isoform): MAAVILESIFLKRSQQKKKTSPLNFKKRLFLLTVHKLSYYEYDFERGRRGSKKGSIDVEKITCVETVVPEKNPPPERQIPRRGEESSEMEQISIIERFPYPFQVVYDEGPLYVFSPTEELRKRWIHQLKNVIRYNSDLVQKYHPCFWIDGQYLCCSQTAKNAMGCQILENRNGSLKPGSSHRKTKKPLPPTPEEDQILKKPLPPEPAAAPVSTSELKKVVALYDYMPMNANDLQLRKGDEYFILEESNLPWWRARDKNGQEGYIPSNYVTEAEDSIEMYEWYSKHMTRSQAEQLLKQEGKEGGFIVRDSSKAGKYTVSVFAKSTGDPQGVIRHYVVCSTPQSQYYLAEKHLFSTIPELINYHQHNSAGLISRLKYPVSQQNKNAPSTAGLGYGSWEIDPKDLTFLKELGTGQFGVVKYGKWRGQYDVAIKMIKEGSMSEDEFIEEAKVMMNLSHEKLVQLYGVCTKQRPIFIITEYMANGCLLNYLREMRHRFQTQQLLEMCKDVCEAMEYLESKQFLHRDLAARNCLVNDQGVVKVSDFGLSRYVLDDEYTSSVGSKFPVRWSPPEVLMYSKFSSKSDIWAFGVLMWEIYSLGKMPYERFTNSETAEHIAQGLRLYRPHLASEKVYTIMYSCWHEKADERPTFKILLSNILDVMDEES
Sequence of Epidermal growth factor receptor (P00533 whole entry): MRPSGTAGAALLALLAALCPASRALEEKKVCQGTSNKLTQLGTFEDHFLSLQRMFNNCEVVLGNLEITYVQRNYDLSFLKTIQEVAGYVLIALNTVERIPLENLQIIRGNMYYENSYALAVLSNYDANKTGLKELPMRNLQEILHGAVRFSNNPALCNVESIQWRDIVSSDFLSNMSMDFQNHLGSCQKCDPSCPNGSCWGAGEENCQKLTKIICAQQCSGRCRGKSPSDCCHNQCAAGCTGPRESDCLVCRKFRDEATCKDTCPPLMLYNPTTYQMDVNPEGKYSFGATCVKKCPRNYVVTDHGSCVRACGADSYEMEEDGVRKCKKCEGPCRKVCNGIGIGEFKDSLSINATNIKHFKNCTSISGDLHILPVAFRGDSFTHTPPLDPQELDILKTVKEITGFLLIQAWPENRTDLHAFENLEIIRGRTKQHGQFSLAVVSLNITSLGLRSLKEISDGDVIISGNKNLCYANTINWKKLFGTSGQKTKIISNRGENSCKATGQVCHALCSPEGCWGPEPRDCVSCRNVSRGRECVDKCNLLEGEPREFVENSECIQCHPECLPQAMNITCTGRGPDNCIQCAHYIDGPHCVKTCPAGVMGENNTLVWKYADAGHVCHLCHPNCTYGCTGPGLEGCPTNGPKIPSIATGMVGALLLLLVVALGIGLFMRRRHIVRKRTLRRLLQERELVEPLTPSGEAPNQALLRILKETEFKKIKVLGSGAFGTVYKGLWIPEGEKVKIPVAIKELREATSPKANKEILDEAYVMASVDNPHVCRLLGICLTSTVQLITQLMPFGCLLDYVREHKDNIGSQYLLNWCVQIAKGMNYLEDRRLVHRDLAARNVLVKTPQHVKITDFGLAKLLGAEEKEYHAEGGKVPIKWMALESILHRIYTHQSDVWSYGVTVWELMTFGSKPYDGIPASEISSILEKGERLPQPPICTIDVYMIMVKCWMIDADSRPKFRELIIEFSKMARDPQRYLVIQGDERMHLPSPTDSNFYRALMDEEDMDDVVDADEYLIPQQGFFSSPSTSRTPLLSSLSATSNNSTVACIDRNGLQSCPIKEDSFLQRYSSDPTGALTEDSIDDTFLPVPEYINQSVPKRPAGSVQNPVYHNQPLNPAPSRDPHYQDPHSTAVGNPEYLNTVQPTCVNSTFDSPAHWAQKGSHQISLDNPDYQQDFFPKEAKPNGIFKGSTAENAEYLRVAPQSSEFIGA

**Q.** Which inhibition [1] does the source give for `FC(F)(F)c1ccc(CNc2ccc(Cc3c[nH]c4ncc(Cl)cc34)cn2)cn1` [PEXIDARTINIB] here?
**A.** Its inhibition is “Active”.

**Q.** For `COc1ncc(F)cc1CNc1ccc(Cc2c[nH]c3ncc(C)cc23)c(F)n1` [PLX-5622], which IC50 [2] is on record?
**A.** Its IC50 is > 1000 nM.

**Q.** What about the IC50 [3] of the same compound?
**A.** The IC50 was > 1000 nM.

**Q.** And the IC50 [4]?
**A.** Its IC50 is > 1000 nM.

**Q.** And the IC50 [5]?
**A.** Its IC50 is > 1000 nM.

**Q.** And the IC50 [6]?
**A.** The IC50 was > 1000 nM.

**Q.** And the IC50 [7]?
**A.** The IC50 was > 1000 nM.

**Q.** What about the IC50 [8] of the same compound?
**A.** The IC50 was > 1000 nM.

**Q.** And the IC50 [9]?
**A.** The IC50 was > 1000 nM.

**Q.** What about the IC50 [10] of the same compound?
**A.** The IC50 was > 1000 nM.

**Q.** And the IC50 [11]?
**A.** Its IC50 is > 1000 nM.

**Q.** And the IC50 [12]?
**A.** The IC50 was > 1000 nM.

**Q.** And the IC50 [13]?
**A.** The IC50 was > 1000 nM.

**Q.** And the AUC(0-inf) [14]?
**A.** The AUC(0-inf) was 181 µg·h/mL.

**Q.** What about the Cmax [15] of the same compound?
**A.** The Cmax was 3630 ng/mL.

**Q.** What about the Activity [16] of the same compound?
**A.** Its Activity is 6.35%.

**Q.** What about the Activity [17] of the same compound?
**A.** The Activity was 31.4%.

**Q.** And the Activity [18]?
**A.** Its Activity is 0.

**Q.** And the Activity [19]?
**A.** Its Activity is 1.

**Q.** What about the Time [20] of the same compound?
**A.** The Time was 201.4 s.

**Q.** And the Activity [21]?
**A.** Its Activity is 12.015%.

**Q.** And the Activity [22]?
**A.** Its Activity is 0 RPKM.

**Q.** What about the Activity [23] of the same compound?
**A.** The Activity was 11.055 RPKM.

**Q.** What about the Activity [24] of the same compound?
**A.** Its Activity is 13.618 RPKM.
